Data as given in ChEMBL document CHEMBL1158412, “Novel pyridopyrimidine derivatives as inhibitors of stable toxin a (STa) induced cGMP synthesis” (Bioorg Med Chem Lett, 2009).

system: not listed separately; assay: Inhibition of Escherichia coli heat stable toxin A-stimulated cGMP accumulation in human T84 cells pretreated 10 mins before 1 nM toxin challenge measured after 10 mins of induction by ELISA; assay type: cell-based

Structure (SMILES)	IC50 [µM]
Cn1c2c(c(=O)n(C)c1=O)C(c1cccc(Br)c1)C1=C(N2)c2ccccc2C1=O (centres undefined)	9.6
Cn1c2c(c(=O)n(C)c1=O)C(c1cc(F)cc(C(F)(F)F)c1)C1=C(N2)c2ccccc2C1=O (centres undefined)	3.4
Cn1c2c(c(=O)n(C)c1=O)C(c1cc(C(F)(F)F)cc(C(F)(F)F)c1)C1=C(N2)c2ccccc2C1=O (centres undefined)	2.5

system: T84; assay: Inhibition of Escherichia coli heat stable toxin A-stimulated cGMP accumulation in human T84 cells at 50 uM pretreated 10 mins before 250 nM toxin challenge measured after 10 mins of induction by ELISA; assay type: cell-based
Procedure, shortened: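 T84 cells preincubated 10 min with test compound, then left unstimulated (basal) or stimulated with 250 nM STa for 10 min; cGMP extracted and quantified by ELISA. Each plate included a vehicle control, and percent inhibition was calculated per plate.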

Structure (SMILES)	inhibition [%]
Cn1c2c(c(=O)n(C)c1=O)C(c1cccc(Br)c1)C1=C(N2)c2ccccc2C1=O (centres undefined)	86
Cn1c2c(c(=O)n(C)c1=O)C(c1cc(F)cc(F)c1F)C1=C(N2)c2ccccc2C1=O (centres undefined)	42
O=C1C2=C(Nc3[nH]nc(-c4ccsc4)c3C2c2cc(C(F)(F)F)cc(C(F)(F)F)c2)c2ccccc21 (centres undefined)	-2
Cn1c2c(c(=O)n(C)c1=O)C(c1ccccc1)C1=C(N2)c2ccccc2C1=O (centres undefined)	7
COc1cc(C2C3=C(Nc4c2c(=O)n(C)c(=O)n4C)c2ccccc2C3=O)ccc1O (centres undefined)	29
Cn1c2c(c(=O)n(C)c1=O)C(c1cccc(Br)c1)C1=C(CCC1=O)N2 (centres undefined)	56
O=C1C2=C(Nc3[nH]c(=O)[nH]c(=O)c3C2c2cc(C(F)(F)F)cc(C(F)(F)F)c2)c2ccccc21 (centres undefined)	56
Cn1c2c(c(=O)n(C)c1=O)C(c1cccc(F)c1)C1=C(N2)c2ccccc2C1=O (centres undefined)	63
Cn1c2c(c(=O)n(C)c1=O)C(c1cccc(Br)c1)C1=C(CC(c3ccco3)CC1=O)N2 (centres undefined)	2
Cn1c2c(c(=O)n(C)c1=O)C(c1cc(F)cc(C(F)(F)F)c1)C1=C(N2)c2ccccc2C1=O (centres undefined)	93
CC1=C(C(=O)Nc2nccs2)C(c2cccc(Br)c2)c2c(n(C)c(=O)n(C)c2=O)N1 (centres undefined)	11
Cn1c2c(c(=O)n(C)c1=O)C(c1cccc(C(F)(F)F)c1F)C1=C(N2)c2ccccc2C1=O (centres undefined)	80
CC(C)C(=O)N1C2=C(C(=O)c3ccccc32)C(c2ccc(Cl)cc2)c2c1n(C)c(=O)n(C)c2=O (centres undefined)	22
Cn1c2c(c(=O)n(C)c1=O)C(c1ccc(F)c(F)c1F)C1=C(N2)c2ccccc2C1=O (centres undefined)	62
Cn1c2c(c(=O)n(C)c1=O)C(c1cc(C(F)(F)F)cc(C(F)(F)F)c1)C1=C(N2)c2ccccc2C1=O (centres undefined)	93
Cn1c2c(c(=O)[nH]c1=O)C(c1cccc(Br)c1)C1=C(N2)c2ccccc2C1=O (centres undefined)	1
Cn1c2c(c(=O)n(C)c1=O)C(c1ccc(O)c(O)c1)C1=C(N2)c2ccccc2C1=O (centres undefined)	26
Cn1c(=O)c2c(-c3cccc(Br)c3)c3c(nc2n(C)c1=O)-c1ccccc1C3=O	2
Cn1c2c(c(=O)[nH]c1=O)C(c1cc(F)cc(C(F)(F)F)c1)C1=C(N2)c2ccccc2C1=O (centres undefined)	-6
Cn1c2c(c(=O)n(C)c1=O)C(c1cccc(C#N)c1)C1=C(N2)c2ccccc2C1=O (centres undefined)	23
Cn1c2c(c(=O)n(C)c1=O)C(c1ccc(F)c(F)c1F)C1=C(CC(c3ccco3)CC1=O)N2 (centres undefined)	-3
Cn1c2c(c(=O)n(C)c1=O)C(c1cc(F)cc(F)c1)C1=C(N2)c2ccccc2C1=O (centres undefined)	63
CC1=C(C(N)=O)C(c2cc(C(F)(F)F)cc(C(F)(F)F)c2)c2c(n(C)c(=O)n(C)c2=O)N1 (centres undefined)	8
CC1=C(C(=O)Nc2ccccc2)C(c2cc(C(F)(F)F)cc(C(F)(F)F)c2)c2c(n(C)c(=O)n(C)c2=O)N1 (centres undefined)	22
Cn1c2c(c(=O)[nH]c1=O)C(c1cc(C(F)(F)F)cc(C(F)(F)F)c1)C1=C(N2)c2ccccc2C1=O (centres undefined)	19
Cn1c2c(c(=O)n(C)c1=O)C(c1cccc(C(F)(F)F)c1)C1=C(N2)c2ccccc2C1=O (centres undefined)	73
